The nature of assay [1]: The relative effective concentration to induce same level of histone H4 acetylation of human T24 cells by MS-275 at 1 uM. It is filed as functional, T-24.
The target in a further assay is Histone deacetylase 1 (Homo sapiens, UniProt Q13547). Nature of the assay: Inhibitory activity on partially purified recombinant human Histone deacetylase 1 (HDAC-1).
Another assay has as its system NCI-H446. Nature of the assay: Inhibitory concentration against lung H446 cell line. It is filed as functional, cell-based. As to conditions: Homo sapiens. The method in brief:
(§1)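 MTT assay: cells exposed to a range of compound concentrations for 72 h at 37 °C, 5% CO2. MTT added at 0.5 mg/mL final for 4 h, then solubilized with DMF/SDS buffer (pH 4.7) overnight; absorbance at 570 with 630 reference. OD converted to cell numbers via a standard growth curve.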

In assay [2] the test system is Fibroblast MRHF cell line. Nature of the assay: Inhibitory concentration against normal fibroblast MRHF cell line. It is filed as functional, cell-based. As to conditions: Homo sapiens. Summed up:
as §1

For the next assay, the system named is T-24. Nature of the assay: Inhibitory concentration against bladder T24 cell line. It is filed as functional, cell-based. As to conditions: Homo sapiens. The method in brief:
as §1

Another assay has as its system MDA-MB-231. Nature of the assay: Inhibitory concentration against breast MDA-MB-231 cell line. It is filed as functional, cell-based. As to conditions: Homo sapiens. The method in brief: as §1
The subject of another assay is HMEC. Nature of the assay: Inhibitory concentration against normal epithelial HMEC cell line. It is filed as functional, cell-based. As to conditions: Homo sapiens. Summed up:
as §1

A further assay concerns DU-145. Nature of the assay: Inhibitory concentration against prostate DU145 cell line. As to conditions: Homo sapiens. It is filed as functional, cell-based. The method in brief: as §1
Another assay has as its system SW48. Nature of the assay: Inhibitory concentration against colon SW48 cell line. It is filed as functional, cell-based. As to conditions: Homo sapiens. Summed up: as §1
The subject of assay [3] is HCT-116. Nature of the assay: Inhibitory concentration against colon HCT116 cell line. It is filed as functional, cell-based. As to conditions: Homo sapiens. The method in brief:
as §1

A further assay concerns A549. Nature of the assay: Inhibitory concentration against lung A549 cell line. It is filed as functional, cell-based. As to conditions: Homo sapiens. Summed up: as §1
The test system of assay [4] is HCT-116. Nature of the assay: In vivo percent inhibitory activity of intraperitoneally administered compound (40 mg/kg/day) against mice […] with HCT116 tumor. It is filed as functional, Homo sapiens. Summed up: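 CD1 nude mice (18–22 g) implanted with 30 mg fragments of serially passaged A549 or HCT116 tumor; randomized at ~100 mm3 mean tumor volume, six per group. Daily intraperitoneal dosing (7 days/week) for 21 days, compound dissolved in DMSO; vehicle-only controls. Body weight and tumor volume monitored three times weekly; percent tumor growth inhibition versus vehicle.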

The subject of a further assay is MCF7. Nature of the assay: Inhibitory concentration against breast MCF-7 cell line. It is filed as functional, cell-based. As to conditions: Homo sapiens. The method in brief: as §1

Structures are written as SMILES.

Sequence of Histone deacetylase 1 (Q13547 whole entry): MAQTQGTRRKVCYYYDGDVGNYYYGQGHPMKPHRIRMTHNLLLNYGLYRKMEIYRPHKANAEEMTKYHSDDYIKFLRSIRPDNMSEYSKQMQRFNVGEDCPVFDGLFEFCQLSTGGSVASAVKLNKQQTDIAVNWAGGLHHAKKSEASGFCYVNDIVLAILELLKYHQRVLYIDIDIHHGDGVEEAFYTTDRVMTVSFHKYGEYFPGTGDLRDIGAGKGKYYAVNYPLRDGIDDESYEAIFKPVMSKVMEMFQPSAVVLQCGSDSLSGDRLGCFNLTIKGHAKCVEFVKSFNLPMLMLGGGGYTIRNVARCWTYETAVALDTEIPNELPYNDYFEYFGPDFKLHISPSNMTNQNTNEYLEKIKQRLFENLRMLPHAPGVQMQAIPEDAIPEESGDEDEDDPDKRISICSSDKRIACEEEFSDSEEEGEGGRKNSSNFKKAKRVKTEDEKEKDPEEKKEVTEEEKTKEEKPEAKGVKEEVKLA

As for `O=C(/C=C/c1ccc(NS(=O)(=O)c2ccc(-c3ccccc3)cc2)cc1)NO`, the EC in [1] was determined as 1 µM.

Broadly, the IC50 is the concentration that inhibits the measured activity by half. Regarding `COc1ccc(NS(=O)(=O)c2ccc(/C=C/C(=O)NO)cc2)cc1OC`, the IC50 at Histone deacetylase 1 was 0.05 µM.

One may read the Inhibition as the change of the read-out against control, counted positive when it falls. A higher Inhibition goes with a strong effect. `Cc1ccc(S(=O)(=O)Nc2ccc(/C=C/C(=O)Nc3ccccc3N)cc2)cc1`: the IC50 in the assay on NCI-H446 is 1 µM; in assay [2], more than 37 µM; with T-24, 8 µM; in the assay on MDA-MB-231, 2 µM; in the assay with HMEC, more than 37 µM; in the assay on DU-145, 2 µM. For the same molecule, the IC50 with SW48 worked out at 10 µM; in the assay on HCT-116 [3], 4 µM; in the assay on A549, 8 µM; in the assay on MCF7 it was 6 µM. Besides, in the assay on HCT-116 [4], the Inhibition was found to be 55%.

The molecule `COc1ccc(NC(=O)Nc2ccc(/C=C/C(=O)NO)cc2)cc1OC` came in with an EC in assay [1] of more than 25 µM. In addition, the IC50 on Histone deacetylase 1 is 1 µM.

On to `COc1ccc(NS(=O)(=O)c2ccc(/C=C/C(=O)Nc3ccccc3N)cc2)cc1OC`, for which the IC50 on Histone deacetylase 1 is 3 µM.

For `Nc1ccccc1NC(=O)/C=C/c1ccc(NS(=O)(=O)c2ccc(-c3ccccc3)cc2)cc1`, the IC50 was 8 µM in the assay on NCI-H446; more than 25 µM in assay [2]; more than 36 µM in the assay with T-24; 18 µM in the assay with MDA-MB-231; more than 36 µM in the assay with HMEC; 15 µM in the assay on DU-145. Moreover, the IC50 with SW48 was found to be 30 µM; in the assay on HCT-116 [3], 15 µM; in the assay on A549, 18 µM; in the assay with MCF7, 29 µM. In [1], this molecule displayed an EC of 15 µM.

`Cc1ccc(NS(=O)(=O)c2ccc(/C=C/C(=O)NO)cc2)cc1` had an EC in assay [1] of 1 µM. Further, at Histone deacetylase 1, the IC50 stood at 0.2 µM.

Molecule `CN(C)c1cccc2c(S(=O)(=O)Nc3ccc(/C=C/C(=O)NO)cc3)cccc12` showed an EC in assay [1] of 5 µM. Further, the IC50 on Histone deacetylase 1 is 0.2 µM.

Turning to `O=C(O)/C=C/c1ccc(NS(=O)(=O)c2ccc(-c3ccccc3)cc2)cc1`, at Histone deacetylase 1, the 50% inhibitory concentration (IC50) is more than 25 µM.

Take `Nc1ccccc1NC(=O)/C=C/C#Cc1ccc(NS(=O)(=O)c2ccccc2)cc1`: the IC50 on Histone deacetylase 1 was 5 µM.

With `Nc1ccccc1NC(=O)/C=C/c1ccc(NS(=O)(=O)c2cccc3oc4ccccc4c23)cc1`, the EC in [1] was 10 µM. For the same molecule, the IC50 at Histone deacetylase 1 came to 0.4 µM.

`O=C(/C=C/c1ccc(NS(=O)(=O)c2cccc3oc4ccccc4c23)cc1)NO` returned an EC in assay [1] of 1 µM. For the same molecule, the IC50 on Histone deacetylase 1 is 0.04 µM.

`O=C(/C=C/c1ccc(NS(=O)(=O)c2cccc3ccccc23)cc1)NO`: the EC in assay [1] is 5 µM.

Molecule `Nc1ccccc1NC(=O)/C=C/c1ccc(NS(=O)(=O)c2cccc3ccccc23)cc1` registered an EC in assay [1] of 10 µM. For the same molecule, the IC50 at Histone deacetylase 1 worked out at 3 µM.

On to `Cc1ccc(S(=O)(=O)Nc2ccc(/C=C/C(=O)NO)cc2)cc1`, for which, in assay [1], the EC was determined as 10 µM.

Take `Cc1ccc(NS(=O)(=O)c2ccc(/C=C/C(=O)Nc3ccccc3N)cc2)cc1`: the IC50 in the assay with NCI-H446 is 2 µM; in assay [2] it was 34 µM; in the assay on T-24, 6.5 µM; in the assay with MDA-MB-231, 9 µM; in the assay with HMEC, more than 41 µM; with DU-145 it was 7 µM. Further, the half-maximal inhibitory concentration (IC50) in the assay on SW48 came out at 6.5 µM; at Histone deacetylase 1, 2 µM; in the assay on HCT-116 [3], 3.5 µM; with A549, 9.5 µM; with MCF7 it was 11.5 µM. In the assay with HCT-116 [4], this molecule showed an Inhibition of 37%.

Turning to `COc1ccc(S(=O)(=O)Nc2ccc(/C=C/C(=O)Nc3ccccc3N)cc2)cc1`, the IC50 with NCI-H446 was determined as 2 µM; with T-24, 8 µM; in the assay on MDA-MB-231 it was 6 µM; in the assay with HMEC, 38 µM; in the assay with DU-145 it was 5 µM; in the assay on SW48, 4 µM. Moreover, the IC50 on Histone deacetylase 1 turned out to be 1 µM; with HCT-116 [3] it was 2.5 µM; with A549, 10 µM; in the assay with MCF7, 8 µM. The molecule also showed an EC in [1] of 1 µM.

For the molecule `O=C(/C=C/c1ccc(NS(=O)(=O)c2cccc3cccnc23)cc1)NO`, in [1], the EC came to 25 µM.

`Nc1ccccc1NC(=O)/C=C/c1ccc(S(=O)(=O)Nc2ccc(-c3ccccc3)cc2)cc1` returned an EC in assay [1] of 5 µM. Moreover, the IC50 on Histone deacetylase 1 turned out to be 1 µM.

In turn, `O=C(/C=C/c1ccc(S(=O)(=O)Nc2ccc(-c3ccccc3)cc2)cc1)NO` yielded an EC in assay [1] of 1 µM.

For `COc1ccc(S(=O)(=O)Nc2ccc(/C=C/C(=O)NO)cc2)cc1`, the EC in assay [1] was 5 µM.

Take `COc1ccc(S(=O)(=O)Nc2ccc(/C=C/C(=O)NO)cc2)cc1OC`: the IC50 in the assay on NCI-H446 amounted to 0.4 µM; in assay [2], 5 µM; in the assay with T-24 it was 2 µM; in the assay with MDA-MB-231, 0.7 µM; with HMEC it was 20 µM; in the assay on DU-145 it was 0.75 µM. The half-maximal inhibitory concentration (IC50) in the assay on SW48 was 0.8 µM; in the assay on HCT-116 [3], 0.2 µM; in the assay with A549, 2 µM; in the assay on MCF7, 1.5 µM. In addition, in assay [1], the EC turned out to be 1 µM.

With `Nc1ccccc1NC(=O)c1ccc(CNC(=O)OCc2cccnc2)cc1` [ENTINOSTAT], the IC50 was 1 µM in the assay with NCI-H446; more than 37 µM in assay [2]; 2.5 µM in the assay on T-24; 3 µM with MDA-MB-231; more than 37 µM in the assay on HMEC; 1 µM with DU-145. In addition, the IC50 amounted to 5 µM with SW48, 0.6 µM in the assay on HCT-116 [3], 8 µM with A549 and 5 µM in the assay on MCF7.

In the case of `O=C(/C=C/C#Cc1cccc(NS(=O)(=O)c2ccccc2)c1)NO` [OXAMFLATIN], the IC50 on Histone deacetylase 1 is 0.1 µM.

Turning to `CC(/C=C/C(=O)NO)=C\[C@@H](C)C(=O)c1ccc(N(C)C)cc1` [TRICHOSTATIN], the IC50 was determined as 1.5 µM with NCI-H446; 36 µM in assay [2]; 4 µM in the assay with T-24; 3.5 µM in the assay on MDA-MB-231; 32 µM with HMEC; 3.5 µM in the assay with DU-145. Further, the IC50 was found to be 5 µM in the assay with SW48, 0.9 µM in the assay with HCT-116 [3], 4.5 µM with A549 and 10 µM in the assay with MCF7.

Values taken from ChEMBL document CHEMBL1145775, “Development of potential antitumor agents. Synthesis and biological evaluation of a new set of sulfonamide derivatives as histone deacetylase inhibitors” (J Med Chem, 2003).
